We go through five compounds from ChEMBL document CHEMBL1124216, “A novel class of potential central nervous system agents. 3-Phenyl-2-(1-piperazinyl)-5H-1-benzazepines” (1988).

What all share (type): functional
Test [1] has as its system Mus musculus. The experiment in a line: Antiexploratory activity (EXPL) of mice determined by an antimex activity meter, 100 mg/kg of dose was administered perorally; No inhibition. Conditions: route oral.
The subject of test [2] is Mus musculus. The experiment in a line: Antimaximal electroshock seizure (MES) activity in mice after peroral administration of 100 mg/kg of compound; 2/5. The settings on record: route oral. For orientation: The maximal electroshock test induces tonic seizures with an electrical stimulus.
The subject of test [3] is Mus musculus. The test can be described thus: Antitremorine activity(TRM) of mice after peroral administration of 100 mg/kg of compound; No inhibition. The settings on record: route oral.
For test [4], the system named is Mus musculus. The experiment in a line: Antireserpine activity (RES) of mice after peroral administration of 100 mg/kg of compound; No inhibition. Conditions: route oral.
Test [5] deals with Mus musculus. The experiment in a line: Antimaximal electroshock seizure (MES) activity in mice after peroral administration of 10 mg/kg of compound; 0/5. The settings on record: route oral.
The test system of test [6] is Mus musculus. The test can be described thus: Antitremorine activity(TRM) of mice after peroral administration of 100 mg/kg of compound. Conditions: route oral.
For test [7], the system named is Mus musculus. The test can be described thus: Antipentylene tetrazole activity was determined in mice when administered perorally. Conditions: po. The method, boiled down:
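Groups of five male Std-ddY mice received compound orally in 0.5% tragacanth, then pentylenetetrazole 175 mg/kg ip. Blockade of the tonic extensor component scored as anticonvulsant. ED50 was the dose protecting 50% of animals (Litchfield-Wilcoxon).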

Test [8] deals with Mus musculus. The experiment in a line: Antimaximal electroshock seizure activity was determined in mice when administered perorally. Conditions: po.
Test [9] concerns Mus musculus. The test can be described thus: Antiexploratory activity (EXPL) of mice determined by an antimex activity meter, 100 mg/kg of dose was administered perorally. Conditions: route oral.
Test [10] relates to Mus musculus. The experiment in a line: Antireserpine activity (RES) of mice after peroral administration of 100 mg/kg of compound. The settings on record: route oral.
Test [11] has as its system Mus musculus. The test can be described thus: Antimaximal electroshock seizure (MES) activity in mice after peroral administration of 100 mg/kg of compound; 4/5. The settings on record: route oral.
Test [12] deals with Mus musculus. The test can be described thus: Inhibition of conditioned avoidance response in mice when administered perorally. The settings on record: po. In a few lines:
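One-way active avoidance in male Std-ddY mice in a dark/light two-compartment box. Mice trained to move to the lit side on a warning stimulus to escape floor shock; groups of 10 avoiding at >80% in 10 trials. Compound po in 0.5% tragacanth. ED50 is the dose halving avoidance rate (Litchfield-Wilcoxon).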

Test [13] concerns Mus musculus. The test can be described thus: 3,4 -Dihydroxy phenylacetic acid (DOPAC) levels in mouse brain at 10 mg/kg dose. In a few lines: (§1)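 Male Std-ddY mice (20-25 g) dosed orally with compound dissolved or suspended in 0.5% aqueous tragacanth. DOPAC measured fluorometrically after purification by column chromatography on Sephadex G-10 and QAE-Sephadex. Brains from five mice per compound pooled for the determination.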

The subject of test [14] is Mus musculus. The test can be described thus: Concentration of compound that causes catalepsy in the mice when administered perorally. Conditions: po. In a few lines: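 Male Std-ddY mice were dosed orally, vehicle 0.5% aqueous tragacanth. At 2 h, forepaws were placed on a rod 4.5 cm high. Failure to remove the paws within 30 s in three successive trials was scored cataleptic. ED50 was the dose giving catalepsy in 50% of mice (Litchfield-Wilcoxon).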

For test [15], the system named is Mus musculus. The test can be described thus: The homovanillic acid (HVA)levels in mouse brain at 10 mg/kg of dose. The method, boiled down: (§2)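 Male Std-ddY mice (20-25 g) dosed orally with compound in 0.5% aqueous tragacanth (solution or suspension). Brain homovanillic acid (HVA) determined by a published method. Brains from five mice per compound pooled for one determination.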

The subject of test [16] is Mus musculus. The test can be described thus: Antiexploratory activity (EXPL) of mice determined by an antimex activity meter, 10 mg/kg of dose was administered perorally. Conditions: route oral. In a few lines:
(§3)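 Male Std-ddY mice (20-25 g), five per dose, given compound orally in 0.5% aqueous tragacanth. Two hours later each mouse was placed in the activity-meter cage and locomotor activity was counted for 3 min. Suppression is expressed as percent inhibition of control. ED50 (dose giving 50% inhibition) calculated by Litchfield-Wilcoxon.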

Test [17] relates to Canis familiaris. The test can be described thus: Inhibition of apomorphine induced emesis in dogs when administered perorally. The settings on record: Canis lupus familiaris, po. The method, boiled down: (§4)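 Beagle dogs (10-15 kg), groups of three, given compound po in a gelatin capsule; 2 h later apomorphine hydrochloride 0.3 mg/kg sc. Vomiting counted for 1 h; mean inhibition as percent of control. ED50 is the dose giving 50% inhibition of emesis, by Litchfield-Wilcoxon.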

For test [18], the system named is Mus musculus. The test can be described thus: Concentration of compound that causes ptosis in the mice when administered perorally. Conditions: po. The method, boiled down: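 Five male Std-ddY mice per group were dosed orally in 0.5% aqueous tragacanth. At 2 h, eyelid closure was scored macroscopically (8 open to 0 fully closed). Group mean scores formed a dose-response curve. ED50 was the dose reducing the mean score to 50%.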

Test [19] deals with Mus musculus. The experiment in a line: 3,4 -Dihydroxy phenylacetic acid (DOPAC) levels in mouse brain at 50 mg/kg dose. In a few lines:
as §1

Test [20] deals with Mus musculus. The test can be described thus: Antiexploratory activity (EXPL) of mice determined by an antimex activity meter, when administered perorally. The settings on record: po. In a few lines: as §3
In test [21] the test system is Mus musculus. The experiment in a line: The homovanillic acid (HVA)levels in mouse brain at 50 mg/kg of dose. The method, boiled down: as §2
Test [22] relates to Canis familiaris. The experiment in a line: Inhibition of apomorphine induced emesis in dogs at 2 mg/kg of dose. The settings on record: Canis lupus familiaris. In a few lines: as §4
The test system of a further test is Rattus norvegicus. The test can be described thus: Inhibition of self stimulation response in rats when administered perorally. Conditions: po. The method, boiled down: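 Male Wistar HLA rats (300-400 g) with chronic electrodes implanted in the lateral posterior hypothalamus; only rats lever-pressing steadily at 50-100/min were used. Compound given po in 0.5% tragacanth. Self-stimulation counted for 10 min before and 2 h after dosing. ED50 is the dose giving ≥50% rate inhibition in 50% of rats (Litchfield-Wilcoxon).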

The subject of test [23] is Mus musculus. The experiment in a line: Antiexploratory activity (EXPL) of mice determined by an antimex activity meter, 50 mg/kg of dose was administered perorally. Conditions: route oral. The method, boiled down: as §3
In test [24] the test system is Mus musculus. The test can be described thus: Antitremorine activity(TRM) of mice after peroral administration of 10 mg/kg of compound; Slight inhibition (31-50%). Conditions: route oral.
Test [25] deals with Mus musculus. The test can be described thus: Antiexploratory activity (EXPL) of mice determined by an antimex activity meter, 10 mg/kg of dose was administered perorally; No inhibition. Conditions: route oral.
Test [26] concerns Mus musculus. The experiment in a line: Antitremorine activity(TRM) of mice after peroral administration of 100 mg/kg of compound; Moderate inhibition (51-71%). Conditions: route oral.
The subject of test [27] is Mus musculus. The experiment in a line: Antiexploratory activity (EXPL) of mice determined by an antimex activity meter, 100 mg/kg of dose was administered perorally; Potent inhibition. Conditions: route oral.
In test [28] the test system is Mus musculus. The experiment in a line: Antitreserpine activity(RES) of mice after peroral administration of 100 mg/kg of compound; Moderate inhibition (51-71%). The settings on record: route oral.

Bounds are passed on as bounds.

On to `CCN1CCN(C2=Nc3ccc(Br)cc3CC=C2c2ccc(Cl)cc2)CC1.O=C(O)/C=C/C(=O)O`, for which the inhibition in vivo at 100 mg/kg with Mus musculus [1], in the test on Mus musculus [3] and in the test with Mus musculus [4] was < 30% throughout. For the same compound, the Activity with Mus musculus [2] is reported as 2.

As for `CN1CCN(C2=Nc3ccc(Cl)cc3CC=C2c2ccccc2)CC1.Cl.Cl`, the results for the Activity in the test on Mus musculus [5] and with Mus musculus [11] were 0 and 4, respectively. Further, the inhibition in vivo (as a rule, the drop in the measured response relative to a control, in per cent) at 100 mg/kg was > 71% in the test on Mus musculus [6], < 30% in the test on Mus musculus [9] and < 30% in the test with Mus musculus [10]. Moreover, the figures for the ED50 with Mus musculus [7] and in the test with Mus musculus [8] were 42.9 mg/kg and 89.4 mg/kg, respectively.

As to `CN(C)CCCN1c2ccccc2Sc2ccc(Cl)cc21` [CHLORPROMAZINE], the ED50 (commonly the dose that gives a 50% effect, or the effect in half of the subjects) in the test on Mus musculus [12] stood at 5.59 mg/kg; in the test with Mus musculus [14], 7.81 mg/kg; with Canis familiaris [17], 4.53 mg/kg; in the test on Mus musculus [18] it was 24.9 mg/kg; with Mus musculus [20], 8.26 mg/kg; in the test on Rattus norvegicus it was 6.68 mg/kg. Further, the values for the Control % at 10 mg/kg in the test on Mus musculus [13] and in the test on Mus musculus [15] were 232% and 203%, respectively. For the same compound, the inhibition in vivo at 10 mg/kg in the test on Mus musculus [16] was determined as 46.3%. In addition, the Control % at 50 mg/kg amounted to 303% in the test on Mus musculus [19] and 304% with Mus musculus [21]. In the test on Canis familiaris [22], this compound showed an inhibition in vivo at 2 mg/kg of 22.2%. In the test on Mus musculus [23], this compound yielded an inhibition in vivo at 50 mg/kg of 90.1%.

Turning to `CCN1CCN(C2=Nc3ccc(Cl)cc3CC=C2c2ccccc2)CC1.Cl.Cl`, the inhibition in vivo at 100 mg/kg with Mus musculus [1] was < 30%; with Mus musculus [6], > 71%; in the test with Mus musculus [4], < 30%. Moreover, the Activity in the test on Mus musculus [5] is 0; in the test on Mus musculus [11], 4. Moreover, testing at 10 mg/kg in the test on Mus musculus [24] gave an inhibition in vivo of 31%. Besides, the results for the ED50 in the test with Mus musculus [7] and in the test on Mus musculus [8] were 34.7 mg/kg and 93.1 mg/kg, respectively.

For `COc1ccc2c(c1)CC=C(c1ccccc1)C(N1CCN(C)CC1)=N2.Cl.Cl`, the inhibition in vivo at 10 mg/kg in the test on Mus musculus [25] was < 30%. Further, the Activity with Mus musculus [5] was 0; with Mus musculus [11] it was 4. The values for the inhibition in vivo at 100 mg/kg with Mus musculus [26], in the test on Mus musculus [27] and in the test on Mus musculus [28] were 51%, > 71% and 51%, respectively.
